Measured values reported in ChEMBL document CHEMBL1127665, “Synthesis and antibacterial activity of new quinolones containing a 7-[3-(1-amino-1-methylethyl)-1-pyrrolidinyl] moiety. Gram-positive agents with excellent oral activity and low side-effect potential” (J Med Chem, 1994).
In brackets after ≈: the same amount, converted by molar mass.

Assays:
Escherichia coli = experiment: Minimum inhibitory concentration against Escherichia coli Vogel; type: functional
Outline: (§1)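 Tested by microtitration against a panel of 10 Gram-positive and Gram-negative organisms. MIC is reported in μg/mL.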

Staphylococcus aureus [1] = experiment: Minimum inhibitory concentration against Staphylococcus aureus H 228; type: functional; outline: as §1
Mus musculus [2] = experiment: In vivo antibacterial activity against Escherichia coli after following oral administration; type: functional; details: read-out: PD50
Outline: (§2)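 Acute lethal systemic infection in female Charles River CD-1 mice. Compound given orally or subcutaneously. Potency expressed as median protective dose (PD50, mg/kg), the dose preventing death in 50% of animals.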

Providencia rettgeri = experiment: Minimum inhibitory concentration against M1771 strain of Providencia rettgeri; type: functional; outline: as §1
Klebsiella pneumoniae = experiment: Minimum inhibitory concentration against Klebsiella pneumoniae MGH-2; type: functional; outline: as §1
Pseudomonas aeruginosa = experiment: Minimum inhibitory concentration against U1-18 cell line from Pseudomonas aeruginosa; type: functional; outline: as §1
[3] = The no effect dose (NED) for phototoxicity in mouse; type: organism-based; details: in vivo, read-out: NED
Outline: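 Female CD-1 mice were depilated and dosed orally, with five animals per dose plus controls. After each dose the mice were exposed to UVA for 3 h. This was repeated daily for 4 days. Any redness or erythema relative to control was scored positive. The value is the highest dose producing no effect, in mg/kg.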

Enterobacter cloacae = experiment: Minimum inhibitory concentration against Enterobacter cloacae MA 2646; type: functional
Enterococcus faecalis = experiment: Minimum inhibitory concentration against Streptococcus faecalis MGH-2; type: functional; outline: as §1
Mus musculus [4] = experiment: In vivo antibacterial activity against Streptococcus pyogenes after following oral administration; type: functional; details: read-out: PD50; outline: as §2
Mus musculus [5] = experiment: In vivo antibacterial activity against Escherichia coli after following subcutaneous administration; type: functional; details: sc, read-out: PD50; outline: as §2
Streptococcus pneumoniae = experiment: Minimum inhibitory concentration tested against Streptococcus pneumoniae SV-1; type: functional; outline: as §1
Streptococcus pyogenes = experiment: Minimum inhibitory concentration against Streptococcus pyogenes C203; type: functional; outline: as §1
Mus musculus [6] = experiment: In vivo antibacterial activity against Streptococcus pyogenes after following subcutaneous administration; type: functional; details: sc, read-out: PD50; outline: as §2
V79 = experiment: Clonogenic cytotoxicity against Hamster V-79 cells; type: cell-based; details: Cricetulus griseus
Staphylococcus aureus [7] = experiment: Minimum inhibitory concentration against Staphylococcus aureus UC-76; type: functional; outline: as §1

SMILES	MIC (Escherichia coli) [µg/mL]	MIC (Staphylococcus aureus [1]) [µg/mL]	ED50 (Mus musculus [2]) [mg/kg]	MIC (Providencia rettgeri) [µg/mL]	MIC (Klebsiella pneumoniae) [µg/mL]	MIC (Pseudomonas aeruginosa) [µg/mL]	NOAEL [3] [mg/kg]	MIC (Enterobacter cloacae) [µg/mL]	MIC (Enterococcus faecalis) [µg/mL]	ED50 (Mus musculus [4]) [mg/kg]	ED50 (Mus musculus [5]) [mg/kg]	MIC (Streptococcus pneumoniae) [µg/mL]	MIC (Streptococcus pyogenes) [µg/mL]	ED50 (Mus musculus [6]) [mg/kg]	IC50 (V79) [µg/mL]	MIC (Staphylococcus aureus [7]) [µg/mL]
C[C@@H](N)C1CCN(c2nc3c(cc2F)c(=O)c(C(=O)O)cn3C2CC2)C1 (stereo not given in full)	0.025 (≈ 0.0694 µM)	0.025 (≈ 0.0694 µM)	2	0.1 (≈ 0.277 µM)	0.05 (≈ 0.139 µM)	0.4 (≈ 1.11 µM)	30	0.05 (≈ 0.139 µM)	0.013 (≈ 0.0361 µM)	3	0.4	0.003 (≈ 0.00832 µM)	0.013 (≈ 0.0361 µM)	1	33 (≈ 91.6 µM)	0.003 (≈ 0.00832 µM)
CC(C)(N)[C@@H]1CCN(c2nc3c(cc2F)c(=O)c(C(=O)O)cn3-c2ccc(F)cc2F)C1.Cl	0.2	0.05	–	0.8	0.4	3.1	–	0.2	0.1	–	–	0.05	0.05	–	–	0.025
CC(C)(N)[C@H]1CCN(c2nc3c(cc2F)c(=O)c(C(=O)O)cn3C2CC2)C1.Cl	0.2	0.1	10	0.8	0.4	3.1	55	0.2	0.1	32	3	0.05	0.1	6	–	0.025
CC(C)(N)[C@H]1CCN(c2cc3c(cc2F)c(=O)c(C(=O)O)cn3C2CC2)C1.Cl	0.4	0.4	–	1.6	0.8	3.1	–	0.4	0.4	> 100	–	0.2	0.2	13	–	0.1
NCC1CCN(c2nc3c(cc2F)c(=O)c(C(=O)O)cn3-c2ccc(F)cc2F)C1 (stereo not given)	0.05 (≈ 0.12 µM)	0.05 (≈ 0.12 µM)	–	0.2 (≈ 0.478 µM)	0.1 (≈ 0.239 µM)	0.4 (≈ 0.956 µM)	–	0.05 (≈ 0.12 µM)	0.025 (≈ 0.0598 µM)	–	–	0.025 (≈ 0.0598 µM)	0.025 (≈ 0.0598 µM)	–	–	0.013 (≈ 0.0311 µM)
NCC1CCN(c2c(F)cc3c(=O)c(C(=O)O)cn(C4CC4)c3c2Cl)C1 (stereo not given)	0.025 (≈ 0.0658 µM)	0.003 (≈ 0.0079 µM)	33	0.05 (≈ 0.132 µM)	0.05 (≈ 0.132 µM)	0.4 (≈ 1.05 µM)	–	0.025 (≈ 0.0658 µM)	0.006 (≈ 0.0158 µM)	5	1	0.003 (≈ 0.0079 µM)	0.003 (≈ 0.0079 µM)	0.2	–	0.003 (≈ 0.0079 µM)
C[C@H](N)C1CCN(c2nc3c(cc2F)c(=O)c(C(=O)O)cn3C2CC2)C1 (stereo not given in full)	0.05 (≈ 0.139 µM)	0.05 (≈ 0.139 µM)	6	0.4 (≈ 1.11 µM)	0.1 (≈ 0.277 µM)	0.8 (≈ 2.22 µM)	67	0.05 (≈ 0.139 µM)	0.05 (≈ 0.139 µM)	14	1	0.006 (≈ 0.0166 µM)	0.013 (≈ 0.0361 µM)	2	100 (≈ 277 µM)	0.006 (≈ 0.0166 µM)
COc1c(N2CC[C@@H](C(C)(C)N)C2)c(F)cc2c(=O)c(C(=O)O)cn(C3CC3)c12.Cl	0.1	0.013	26	0.4	0.2	1.6	–	0.1	0.013	2	3	0.003	0.003	0.6	18	0.003
CC(C)(N)[C@H]1CCN(c2c(F)cc3c(=O)c(C(=O)O)cn(C4CC4)c3c2Cl)C1.Cl	0.1	0.025	27	0.4	0.2	1.6	–	0.1	0.05	13	4	0.013	0.025	4	–	0.013
NCC1CCN(c2cc3c(cc2F)c(=O)c(C(=O)O)cn3C2CC2)C1 (stereo not given)	0.05 (≈ 0.145 µM)	0.05 (≈ 0.145 µM)	> 100	0.2 (≈ 0.579 µM)	0.1 (≈ 0.29 µM)	0.8 (≈ 2.32 µM)	–	0.1 (≈ 0.29 µM)	0.05 (≈ 0.145 µM)	> 100	2	0.013 (≈ 0.0376 µM)	0.013 (≈ 0.0376 µM)	4	–	0.006 (≈ 0.0174 µM)
CC(C)(N)[C@H]1CCN(c2nc3c(cc2F)c(=O)c(C(=O)O)cn3-c2ccc(F)cc2F)C1.Cl	0.4	0.4	–	1.6	0.8	3.1	–	0.4	0.4	–	–	0.4	0.4	–	–	0.1
CC(C)(N)[C@@H]1CCN(c2c(F)cc3c(=O)c(C(=O)O)cn(C4CC4)c3c2Cl)C1.Cl	0.05	0.006	8	0.2	0.1	0.8	–	0.05	0.013	2	1	0.003	0.003	0.1	< 8	0.003
NCC1CCN(c2nc3c(cc2F)c(=O)c(C(=O)O)cn3C2CC2)C1 (stereo not given)	0.05 (≈ 0.144 µM)	0.1 (≈ 0.289 µM)	17	0.4 (≈ 1.15 µM)	0.1 (≈ 0.289 µM)	0.2 (≈ 0.577 µM)	–	0.1 (≈ 0.289 µM)	0.025 (≈ 0.0722 µM)	39	1	0.1 (≈ 0.289 µM)	0.025 (≈ 0.0722 µM)	4	42 (≈ 121 µM)	0.003 (≈ 0.00866 µM)
O=C(O)c1cn(C2CC2)c2cc(N3CCNCC3)c(F)cc2c1=O [CIPROFLOXACIN]	–	3.1 (≈ 9.36 µM)	1	0.1 (≈ 0.302 µM)	0.05 (≈ 0.151 µM)	0.4 (≈ 1.21 µM)	> 100	–	0.8 (≈ 2.41 µM)	180	0.3	1.6 (≈ 4.83 µM)	0.8 (≈ 2.41 µM)	19	–	0.2 (≈ 0.604 µM)
CC(C)(N)[C@@H]1CCN(c2nc3c(cc2F)c(=O)c(C(=O)O)cn3C2CC2)C1.Cl	0.05	0.1	5	0.4	0.2	1.6	73	0.1	0.05	4	1	0.006	0.013	1	130	0.003
CC(C)(N)[C@@H]1CCN(c2cc3c(cc2F)c(=O)c(C(=O)O)cn3C2CC2)C1.Cl	0.05	0.05	18	0.2	0.1	0.8	–	0.05	0.025	20	2	0.003	0.003	1	190	0.006
COc1c(N2CCC(CN)C2)c(F)cc2c(=O)c(C(=O)O)cn(C3CC3)c12 (stereo not given)	0.05 (≈ 0.133 µM)	0.025 (≈ 0.0666 µM)	–	0.1 (≈ 0.266 µM)	0.1 (≈ 0.266 µM)	0.8 (≈ 2.13 µM)	–	0.05 (≈ 0.133 µM)	0.013 (≈ 0.0346 µM)	11	–	0.003 (≈ 0.00799 µM)	0.003 (≈ 0.00799 µM)	0.6	–	0.003 (≈ 0.00799 µM)
COc1c(N2CC[C@H](C(C)(C)N)C2)c(F)cc2c(=O)c(C(=O)O)cn(C3CC3)c12.Cl	0.2	0.05	–	0.8	0.4	3.1	–	0.2	0.05	29	–	0.025	0.025	3	> 500	0.013
NC1CCN(c2c(F)cc3c(=O)c(C(=O)O)cn(C4CC4)c3c2F)C1 (stereo not given)	0.013 (≈ 0.0372 µM)	0.05 (≈ 0.143 µM)	1	0.05 (≈ 0.143 µM)	0.025 (≈ 0.0716 µM)	0.1 (≈ 0.286 µM)	3	0.025 (≈ 0.0716 µM)	0.05 (≈ 0.143 µM)	8	0.2	0.05 (≈ 0.143 µM)	0.05 (≈ 0.143 µM)	2	–	0.025 (≈ 0.0716 µM)
